Series [1] is described as follows: melting temperature; fluorescence melt of hairpins on a sequencing array, two-state fit, raised by 9.35 °C to match UV melts. Conditions: sodium 0.088 M. Summed up: (§1)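 Cy3 signals were normalised both to pre-quench Cy3 and to control constructs. They came from library hairpins carrying annealed Cy3 and quencher oligos on a sequenced MiSeq flow cell, imaged in 50 mM Na-HEPES pH 8.0, 25 mM NaCl, in 2.5 °C steps up to 60 °C. Bootstrapped two-state fits gave melting temperature and folding enthalpy, and four replicates were combined by inverse variance. Fitted temperatures were then raised by 9.35 °C to match UV melts.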

A short description of series [2]: folding enthalpy; higher = less favourable; fluorescence melt of hairpins on a sequencing array, two-state fit. Conditions: sodium 0.088 M. Summed up:
as §1

In the case of GTGACAGGAAACTGCCAC (((.(((....))).))), the Tm in series [1] was 46.8 °C. Besides, the folding enthalpy in series [2] was -33 kcal/mol.

Regarding GTGACCCGAAAGGGCAC (((.(((....)))))), the Tm in series [1] worked out at 62.4 °C. For the same sequence, the folding enthalpy in series [2] is -22.9 kcal/mol.

Regarding GTGACCGAAAGGTAGCAC ((((((....)))..))), the Tm in series [1] is 36.1 °C. Also, the folding enthalpy in series [2] is -16.9 kcal/mol.

GTGACCGAAAGGTCTCAC ((((((....)))..))): in series [1], the Tm was found to be 41.2 °C. In addition, the folding enthalpy in series [2] is -10.6 kcal/mol.

Take GTGACCGAAAGGTGGCAC ((((((....)))..))): the Tm in series [1] was 40.7 °C. The folding enthalpy in series [2] is -16.3 kcal/mol.

With GTGACCGAAAGGTGTCAC ((((((....)))..))), the Tm in series [1] was found to be 45.8 °C. Besides, the folding enthalpy in series [2] is -25.4 kcal/mol.

GTGACCGAAAGGTTTCAC ((((((....)))..))): the Tm in series [1] came to 34.8 °C. Besides, the folding enthalpy in series [2] is -13.1 kcal/mol.

GTGACCGCGAAAGCGCAC (((..(((....)))))): the Tm in series [1] worked out at 40.3 °C. For the same sequence, the folding enthalpy in series [2] was -8.65 kcal/mol.

For the sequence GTGACCGGAAACAGTCAC (((((.(....).))))), the Tm in series [1] was 45.2 °C. The folding enthalpy in series [2] is -32.1 kcal/mol.

Take GTGACCGGAAACGGTTGC (..((((....))))..): the Tm in series [1] was 47.6 °C. Further, the folding enthalpy in series [2] was -17.9 kcal/mol.

As for GTGACGACGAAAGTCCAC (((..(((....)))))), in series [1], the Tm is 38.2 °C. In addition, the folding enthalpy in series [2] is -13 kcal/mol.

As for GTGACGCGAAAGCGACAC (((.(((....))).))), the Tm in series [1] worked out at 69.3 °C. Besides, the folding enthalpy in series [2] was -33.9 kcal/mol.

Turning to GTGACGGCGAAAGCCCAC (((..(((....)))))), in series [1], the Tm amounted to 44.3 °C. Further, in series [2], the folding enthalpy was -12.1 kcal/mol.

Regarding GTGACGGGAAACCACCAC (((..((....))..))), the Tm in series [1] is 27.4 °C. For the same sequence, the folding enthalpy in series [2] was -15.7 kcal/mol.

Regarding GTGACGGGAAACCATCAC ((((.((....)).)))), in series [1], the Tm was found to be 42.1 °C. Besides, the folding enthalpy in series [2] was -32.6 kcal/mol.

With GTGACGGGAAACTGTCAC (((((.(....).))))), in series [1], the Tm was determined as 54.8 °C. Besides, in series [2], the folding enthalpy is -37.8 kcal/mol.

In the case of GTGACGTCGAAAGACCAC (((..(((....)))))), the Tm in series [1] stood at 40.3 °C. Also, in series [2], the folding enthalpy is -13.6 kcal/mol.

Turning to GTGACTGGAAACAGCCAC (((.(((....))).))), the Tm in series [1] was found to be 47.9 °C. For the same sequence, the folding enthalpy in series [2] was -41.7 kcal/mol.

In the case of GTGACTGGAAACAGTTAC ((.((((....)))).)), the Tm in series [1] is 45.5 °C. The folding enthalpy in series [2] was -29.2 kcal/mol.

On to GTGACTGGAAACAGTTGC (..((((....))))..), for which the Tm in series [1] was 39.3 °C. Also, the folding enthalpy in series [2] was -22.9 kcal/mol.

As for GTGAGAACGAAAGTTCAC (((..(((....)))))), the Tm in series [1] was 43.9 °C. The folding enthalpy in series [2] was -18 kcal/mol.

Consider GTGAGACGAAAGTCACAC (((.(((....))).))), for which, in series [1], the Tm stood at 55.4 °C. In addition, the folding enthalpy in series [2] was -31.3 kcal/mol.

In the case of GTGAGAGCGAAAGCTCAC (((..(((....)))))), the Tm in series [1] amounted to 48.6 °C. Also, the folding enthalpy in series [2] was -14.5 kcal/mol.

Turning to GTGAGCACGAAAGTGCAC (((..(((....)))))), in series [1], the Tm was found to be 60.1 °C. Further, in series [2], the folding enthalpy was -8.71 kcal/mol.

Consider GTGAGCGAAAGCTACAC ((((((....))).))), for which, in series [1], the Tm amounted to 49.1 °C. The folding enthalpy in series [2] was -16.1 kcal/mol.

Consider GTGAGGAAACTCAC (((((....))))), for which, in series [1], the Tm was found to be 51.9 °C. The folding enthalpy in series [2] is -24.5 kcal/mol.

Consider GTGAGGCGAAAGCCCCAC (((.(((....))).))), for which the Tm in series [1] was 53.8 °C. The folding enthalpy in series [2] is -22.8 kcal/mol.

Regarding GTGAGTGAAAACTCAC ((((((....)))))), in series [1], the Tm stood at 59.1 °C. Also, in series [2], the folding enthalpy was -37.7 kcal/mol.

With GTGAGTGGAAACATTCGC (.((.((....)).)).), the Tm in series [1] was determined as 33.4 °C. Further, the folding enthalpy in series [2] was -16.4 kcal/mol.

With GTGATACGAAAGTACCAC (((.(((....))).))), the Tm in series [1] was 45.6 °C. Further, the folding enthalpy in series [2] was -32.7 kcal/mol.

These data come from the array DNA melting data of Ke et al. (doi:10.1101/2024.01.08.574731).
